# Measurements as given in ChEMBL document CHEMBL1152647, “Hybrid pharmacophore design and synthesis of isatin-benzothiazole analogs for their anti-breast cancer activity” (Bioorg Med Chem, 2009).
# Active and inactive are the calls of the source. The calls are words filed in the database; no cut-off is given here.
# What was measured:
# MDA-MB-231 [1] = assay: Cytotoxicity against human MDA-MB-231 cells after 48 hrs by SRB assay; type: functional; conditions: MDA-MB-231, 48 h
# In short: (§1)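 Cancer lines grown in RPMI 1640 with 10% FBS and 2 mM L-glutamine; 184B5 and MCF10A grown in supplemented mammary epithelial basal medium. 5000–10,000 cells/well seeded, 24 h at 37 °C and 5% CO₂. Seven serially diluted concentrations added, final DMSO ≤0.1%, 48 h exposure. Fixed with 10% TCA (final) at 4 °C, stained with 0.4% SRB, solubilized in 10 mM Tris, A515–564. Growth % = (Ti−Tz)/(C−Tz)×100; GI50 from sigmoidal variable-slope fit; triplicates, ≥2 independent experiments.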
# MCF7 [2] = assay: Cytotoxicity against human MCF7 cells after 48 hrs by SRB assay; type: functional; conditions: MCF7, 48 h; in short: as §1
# [3] = Cytotoxicity against human 184B5 cells after 48 hrs by SRB assay; type: cell-based; in short: as §1
# MDA-MB-468 [4] = assay: Cytotoxicity against human MDA-MB-468 cells after 48 hrs by SRB assay; type: functional; conditions: MDA-MB-468, 48 h; in short: as §1
# [5] = Cytotoxicity against human MCF10A cells after 48 hrs by SRB assay; type: cell-based, MCF-10A; in short: as §1
# MCF7 [6] = assay: Cell cycle arrest in human MCF7 cells assessed as accumulation at S phase at 20 uM after 24 hrs by flow cytometry (Rvb=17%); type: functional
# In short: (§2)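 MCF7 or MCF10A cells treated with compound at 20 or 40 µM for 24 h, with DMSO-treated negative control. 2.0 × 10⁶ cells pelleted and fixed in ice-cold 70% ethanol (30 min to overnight, −20 °C), then washed in PBS. Stained 30 min at 37 °C with 100 µg/mL PI, 100 µg/mL RNase A, 0.3% NP-40 and 0.1% sodium citrate. DNA content read by flow cytometry; G0/G1, S and G2/M fractions taken from DNA histograms.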
# MCF-10A [7] = assay: Cell cycle arrest in human MCF10A cells assessed as accumulation at S phase at 20 uM after 24 hrs by flow cytometry; type: functional, cell-based; in short: as §2
# MCF-10A [8] = assay: Cell cycle arrest in human MCF10A cells assessed as accumulation at G2/M phase at 20 uM after 24 hrs by flow cytometry; type: functional, cell-based; in short: as §2
# MCF7 [9] = assay: Cell cycle arrest in human MCF7 cells assessed as accumulation at G2/M phase at 20 uM after 24 hrs by flow cytometry (Rvb=12%); type: functional; in short: as §2
# MCF7 [10] = assay: Cell cycle arrest in human MCF7 cells assessed as accumulation at G2/M phase at 40 uM after 24 hrs by flow cytometry; type: functional, cell-based; in short: as §2
# MDA-MB-468 [11] = assay: Selectivity ratio of GI50 for human 184B5 cells to GI50 for human MDA-MB-468 cells
# In short: (§3)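 Ratio of non-cancer to cancer GI50, each from 48 h SRB growth assays (seven concentrations, sigmoidal variable-slope fit, triplicates in ≥2 independent experiments).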
# MDA-MB-231 [12] = assay: Selectivity ratio of GI50 for human MCF10A cells to GI50 for human MDA-MB-231 cells; in short: as §3
compound,measurement,setting,value
CN(C)CN1C(=O)C(=O)c2ccccc21,GI50,MDA-MB-231 [1],65.6 µM
same,GI50,MCF7 [2],40.5 µM
same,GI50 at 48 h,[3],73.7 µM
same,GI50,MDA-MB-468 [4],50.1 µM
same,GI50 at 48 h,[5],150 µM
Cc1ccc2nc(/N=C3\C(=O)N(CN(C)C)c4ccccc43)sc2c1,GI50,MDA-MB-231 [1],19.2 µM
same,GI50,MCF7 [2],29.2 µM
same,GI50 at 48 h,[3],15.6 µM
same,GI50,MDA-MB-468 [4],35.5 µM
same,GI50 at 48 h,[5],13.4 µM
O=C1C(=O)N(CN2CCOCC2)c2cccc(Br)c21,GI50,MDA-MB-231 [1],29.7 µM
same,GI50,MCF7 [2],65.6 µM
same,GI50 at 48 h,[3],79.5 µM
same,GI50,MDA-MB-468 [4],54 µM
same,GI50 at 48 h,[5],82.3 µM
CCN(CC)CN1C(=O)/C(=N\c2nc3ccc(C)cc3s2)c2c(Br)cccc21,GI50,MDA-MB-231 [1],28.7 µM
same,GI50,MCF7 [2],30.2 µM
same,GI50 at 48 h,[3],34.3 µM
same,GI50,MDA-MB-468 [4],43.1 µM
same,GI50 at 48 h,[5],16.1 µM
Cc1ccc2nc(/N=C3\C(=O)N(CN4CCOCC4)c4cccc(Cl)c43)sc2c1,GI50,MDA-MB-231 [1],37.1 µM
same,GI50,MCF7 [2],21.5 µM
same,GI50 at 48 h,[3],63.5 µM
same,GI50,MDA-MB-468 [4],24 µM
same,GI50 at 48 h,[5],62.3 µM
Cc1ccc2nc(/N=C3\C(=O)N(CN(c4ccccc4)c4ccccc4)c4cccc(Br)c43)sc2c1,GI50,MDA-MB-231 [1],75.1 µM
same,GI50,MCF7 [2],30.2 µM
same,GI50 at 48 h,[3],70.2 µM
same,GI50,MDA-MB-468 [4],82.3 µM
same,GI50 at 48 h,[5],67.9 µM
O=C1C(=O)N(CN2CCOCC2)c2ccccc21,GI50,MDA-MB-231 [1],57.6 µM
same,GI50,MCF7 [2],52.3 µM
same,GI50 at 48 h,[3],78.7 µM
same,GI50,MDA-MB-468 [4],28.2 µM
same,GI50 at 48 h,[5],72.1 µM
Cc1ccc2nc(/N=C3\C(=O)N(CN4CCOCC4)c4cccc(Br)c43)sc2c1,GI50,MDA-MB-231 [1],94.6 µM
same,GI50,MCF7 [2],12 µM
same,GI50 at 48 h,[3],29.9 µM
same,GI50,MDA-MB-468 [4],24.8 µM
same,GI50 at 48 h,[5],33.2 µM
CCN(CC)CN1C(=O)/C(=N\c2nc3ccc(C)cc3s2)c2ccccc21,GI50,MDA-MB-231 [1],32.7 µM
same,GI50,MCF7 [2],74.8 µM
same,GI50 at 48 h,[3],27.5 µM
same,GI50,MDA-MB-468 [4],63.5 µM
same,GI50 at 48 h,[5],20.4 µM
CN(C)CN1C(=O)C(=O)c2c(Cl)cccc21,GI50,MDA-MB-231 [1],138 µM
same,GI50,MCF7 [2],87.8 µM
same,GI50 at 48 h,[3],130 µM
same,GI50,MDA-MB-468 [4],107 µM
same,GI50 at 48 h,[5],82.3 µM
O=C1C(=O)N(CN2CCCCC2)c2ccccc21,GI50,MDA-MB-231 [1],38 µM
same,GI50,MCF7 [2],41.2 µM
same,GI50 at 48 h,[3],68 µM
same,GI50,MDA-MB-468 [4],24.1 µM
same,GI50 at 48 h,[5],41.8 µM
CCN(CC)CCCC(C)Nc1ccnc2cc(Cl)ccc12 (stereo not drawn) [CHLOROQUINE],GI50 at 48 h,[3],76.1 µM
same,GI50 at 48 h,[5],81.3 µM
O=C1C(=O)N(CN2CCCCC2)c2cccc(Cl)c21,GI50,MDA-MB-231 [1],26.5 µM
same,GI50,MCF7 [2],51.2 µM
same,GI50 at 48 h,[3],93.7 µM
same,GI50,MDA-MB-468 [4],82.8 µM
same,GI50 at 48 h,[5],70.7 µM
O=C1C(=O)N(CN(c2ccccc2)c2ccccc2)c2cccc(Cl)c21,GI50,MDA-MB-231 [1],31.4 µM
same,GI50,MCF7 [2],29.7 µM
same,GI50 at 48 h,[3],96.8 µM
same,GI50,MDA-MB-468 [4],14.3 µM
same,GI50 at 48 h,[5],77.2 µM
CCN(CC)CN1C(=O)C(=O)c2c(Cl)cccc21,GI50,MDA-MB-231 [1],44.5 µM
same,GI50,MCF7 [2],34 µM
same,GI50 at 48 h,[3],22.5 µM
same,GI50,MDA-MB-468 [4],28.3 µM
same,GI50 at 48 h,[5],35 µM
O=C1C(=O)N(CN(c2ccccc2)c2ccccc2)c2ccccc21,GI50,MDA-MB-231 [1],24.8 µM
same,GI50,MCF7 [2],23.7 µM
same,GI50 at 48 h,[3],33.7 µM
same,GI50,MDA-MB-468 [4],21.5 µM
same,GI50 at 48 h,[5],73 µM
Cc1ccc2nc(/N=C3\C(=O)N(CN4CCCCC4)c4cccc(Br)c43)sc2c1,GI50,MDA-MB-231 [1],38.2 µM
same,GI50,MCF7 [2],39.1 µM
same,GI50 at 48 h,[3],85.2 µM
same,GI50,MDA-MB-468 [4],24 µM
same,GI50 at 48 h,[5],18.4 µM
Cc1ccc2nc(/N=C3\C(=O)N(CN(c4ccccc4)c4ccccc4)c4ccccc43)sc2c1,GI50,MDA-MB-231 [1],34.1 µM
same,GI50,MCF7 [2],39.1 µM
same,GI50 at 48 h,[3],27.2 µM
same,GI50,MDA-MB-468 [4],17.7 µM
same,GI50 at 48 h,[5],34 µM
Cc1ccc2nc(/N=C3\C(=O)N(CN(C)C)c4cccc(Cl)c43)sc2c1,GI50,MDA-MB-231 [1],10.9 µM
same,GI50,MCF7 [2],20.7 µM
same,GI50 at 48 h,[3],5.77 µM
same,GI50,MDA-MB-468 [4],28.1 µM
same,GI50 at 48 h,[5],7.02 µM
O=C1C(=O)N(CN(c2ccccc2)c2ccccc2)c2cccc(Br)c21,GI50,MDA-MB-231 [1],51.1 µM
same,GI50,MCF7 [2],110 µM
same,GI50 at 48 h,[3],98.5 µM
same,GI50,MDA-MB-468 [4],63.2 µM
same,GI50 at 48 h,[5],85.8 µM
Cc1ccc2nc(/N=C3\C(=O)N(CN(C)C)c4cccc(Br)c43)sc2c1,GI50,MDA-MB-231 [1],49 µM
same,GI50,MCF7 [2],17.9 µM
same,GI50 at 48 h,[3],74.8 µM
same,GI50,MDA-MB-468 [4],27.4 µM
same,GI50 at 48 h,[5],21.8 µM
CCN(CC)CN1C(=O)/C(=N\c2nc3ccc(C)cc3s2)c2c(Cl)cccc21,GI50,MDA-MB-231 [1],20.4 µM
same,GI50,MCF7 [2],19.2 µM
same,GI50 at 48 h,[3],87.8 µM
same,GI50,MDA-MB-468 [4],27.3 µM
same,GI50 at 48 h,[5],43.9 µM
O=C1C(=O)N(CN2CCCCC2)c2cccc(Br)c21,GI50,MDA-MB-231 [1],30.2 µM
same,GI50,MCF7 [2],31.4 µM
same,GI50 at 48 h,[3],85.2 µM
same,GI50,MDA-MB-468 [4],35.3 µM
same,GI50 at 48 h,[5],66.9 µM
O=C1C(=O)N(CN2CCOCC2)c2cccc(Cl)c21,GI50,MDA-MB-231 [1],61.5 µM
same,GI50,MCF7 [2],29.2 µM
same,GI50 at 48 h,[3],79.8 µM
same,GI50,MDA-MB-468 [4],61.5 µM
same,GI50 at 48 h,[5],78.5 µM
CN(C)CN1C(=O)C(=O)c2c(Br)cccc21,GI50,MDA-MB-231 [1],93.7 µM
same,GI50,MCF7 [2],57.6 µM
same,GI50 at 48 h,[3],77.9 µM
same,GI50,MDA-MB-468 [4],49 µM
same,GI50 at 48 h,[5],67.8 µM
Cc1ccc2nc(/N=C3\C(=O)N(CN4CCCCC4)c4cccc(Cl)c43)sc2c1,GI50,MDA-MB-231 [1],55.8 µM
same,GI50,MCF7 [2],30.9 µM
same,GI50 at 48 h,[3],82.3 µM
same,GI50,MDA-MB-468 [4],19.8 µM
same,GI50 at 48 h,[5],30.2 µM
Cc1ccc2nc(/N=C3\C(=O)N(CN4CCOCC4)c4ccccc43)sc2c1,GI50,MDA-MB-231 [1],19.8 µM
same,Activity,MCF7 [6],inactive
same,GI50,MCF7 [2],14.6 µM
same,GI50 at 48 h,[3],30.6 µM
same,Activity,MCF-10A [7],inactive
same,Activity,MCF-10A [8],inactive
same,GI50,MDA-MB-468 [4],17.6 µM
same,Activity,MCF7 [9],inactive
same,Activity,MCF7 [10],Active
same,GI50 at 48 h,[5],38.5 µM
CCN(CC)CN1C(=O)C(=O)c2c(Br)cccc21,RatioGI50,MDA-MB-468 [11],14.7
same,GI50,MDA-MB-231 [1],20.2 µM
same,Activity,MCF7 [6],8%
same,RatioGI50,MDA-MB-231 [12],5.6
same,GI50,MCF7 [2],20.2 µM
same,GI50 at 48 h,[3],172 µM
same,Activity,MCF-10A [7],inactive
same,Activity,MCF-10A [8],inactive
same,GI50,MDA-MB-468 [4],11.7 µM
same,Activity,MCF7 [9],38%
same,GI50 at 48 h,[5],113 µM
CCN(CC)CN1C(=O)C(=O)c2ccccc21,GI50,MDA-MB-231 [1],60.6 µM
same,GI50,MCF7 [2],44.1 µM
same,GI50 at 48 h,[3],41.7 µM
same,GI50,MDA-MB-468 [4],35.9 µM
same,GI50 at 48 h,[5],73.6 µM
Cc1ccc2nc(/N=C3\C(=O)N(CN(c4ccccc4)c4ccccc4)c4cccc(Cl)c43)sc2c1,GI50,MDA-MB-231 [1],54 µM
same,GI50,MCF7 [2],24.3 µM
same,GI50 at 48 h,[3],67.8 µM
same,GI50,MDA-MB-468 [4],85 µM
same,GI50 at 48 h,[5],70 µM
Cc1ccc2nc(/N=C3\C(=O)N(CN4CCCCC4)c4ccccc43)sc2c1,GI50,MDA-MB-231 [1],34.5 µM
same,GI50,MCF7 [2],37.8 µM
same,GI50 at 48 h,[3],34.9 µM
same,GI50,MDA-MB-468 [4],65.6 µM
same,GI50 at 48 h,[5],38.9 µM
